Consider twelve compounds from ChEMBL document CHEMBL1135632, “Synthesis and investigation of conformationally restricted analogues of lavendustin A as cytotoxic inhibitors of tubulin polymerization” (J Med Chem, 2002).

By GI50 is commonly meant the concentration at which growth is held to half of that of the control. What is called IC50 is the concentration that inhibits the measured activity by half. A low value points to greater potency in that assay.

Data set [1] is filed under the species Homo sapiens. Put plainly: Cytotoxicity against renal SN12C. In kind it is functional. The essentials:
(§1)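 NCI human cancer cell line screen. Compounds were tested from 10^-4 to 10^-8 M, and GI50 was taken as the concentration giving 50% growth inhibition. Agents whose mean graph midpoint across about 55 lines was 10 μM or less on the first determination were assayed a second time, with standard deviations calculated. Agents above 10 μM were not evaluated further.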

Data set [2] is filed under the species Homo sapiens. Put plainly: Cytotoxicity against lung HOP-62. In kind it is functional. In outline:
as §1

The species entered for data set [3] is Homo sapiens. Put plainly: Cytotoxicity against prostate DU-145. The note with it: DU-145, Prostate gland. In kind it is functional. In outline:
as §1

The species named for data set [4] is Homo sapiens. Nature of the data set: Cytotoxicity against ovarian OVCAR-3. In kind it is functional. The essentials:
as §1

A short description of data set [5]: (§2) Cytotoxicity against leukemia CCRF-CEM. The format is functional. The note with it: Homo sapiens. In outline: as §1
The species entered for data set [6] is Homo sapiens. Put plainly: Cytotoxicity against CNS SF-539. The format is functional. The note with it: CNSSF-539. In outline:
as §1

Data set [7] is filed under the species Homo sapiens. Nature of the data set: Cytotoxicity against colon HCT116. The format is functional. The note with it: HCT-116. In outline:
as §1

The species entered for data set [8] is Homo sapiens. Nature of the data set: Cytotoxicity against melanoma UACC-62. In kind it is functional. The essentials: as §1
For data set [9], the species on record is Homo sapiens. Put plainly: Cytotoxicity against breast MDA-MB-435. The format is functional. In outline:
as §1

The target in a further data set is Tubulin (Bos taurus, UniProt Q6B856+Q862L2+Q862F3). Nature of the data set: Inhibition of tubulin polymerization at concentration 10 uM. In kind it is functional.
Data set [10] in a line: as §2. In kind it is cell-based. The note with it: human, CCRF-CEM leukemia cells.
In another data set the target is Tubulin (Bos taurus). Nature of the data set: Inhibition of tubulin polymerization at concentration 10 uM.

For the compound `CCCCCCNC(=O)c1cc(NCc2cc(O)ccc2O)ccc1O`, the 50% growth inhibitory concentration (GI50) worked out at 6.1 µM in the data set filed under Homo sapiens [1]; 19 µM in the data set listed under Homo sapiens [2]; 15 µM in the data set listed under Homo sapiens [3]; 4 µM in the data set filed under Homo sapiens [4]; 0.56 µM in data set [5]; 2.3 µM in the data set filed under Homo sapiens [6]. The 50% growth inhibitory concentration (GI50) in the data set listed under Homo sapiens [7] was determined as 17 µM; in the data set listed under Homo sapiens [8] it was 12 µM; in the data set filed under Homo sapiens [9], 15 µM. This compound registered a half-inhibitory concentration (IC50) on Tubulin of 3.6 µM.

In the case of `O=C(NCCc1ccccc1)c1cc(NCc2cc(O)ccc2O)ccc1O`, the GI50 in the data set filed under Homo sapiens [1] was 18 µM; in the data set listed under Homo sapiens [2], 20 µM; in the data set listed under Homo sapiens [3] it was 16 µM; in the data set listed under Homo sapiens [4], 7.7 µM; in data set [5] it was 2.7 µM; in the data set listed under Homo sapiens [6], 17 µM. The GI50 in the data set listed under Homo sapiens [7] is 18 µM; in the data set filed under Homo sapiens [8] it was 14 µM; in the data set filed under Homo sapiens [9] it was 19 µM. In addition, on Tubulin, the IC50 was 3.6 µM.

Take `Oc1ccc(O)c(CNc2ccc(O)c(/C=C/CCc3ccccc3)c2)c1`: the concentration for 50% growth inhibition (GI50) in the data set filed under Homo sapiens [1] is 21.4 µM; in the data set filed under Homo sapiens [2] it was 35.4 µM; in the data set listed under Homo sapiens [3] it was 18.7 µM; in the data set filed under Homo sapiens [4], 20.4 µM; in data set [5], 1.1 µM; in the data set filed under Homo sapiens [6] it was 16.3 µM. For the same compound, the values for the GI50 in the data set listed under Homo sapiens [7], in the data set listed under Homo sapiens [8] and in the data set filed under Homo sapiens [9] were 30.4 µM, 18 µM and 5.7 µM, respectively. The concentration for half-maximal inhibition (IC50) against Tubulin turned out to be 7.2 µM.

Consider `COc1ccc(NCc2cc(O)ccc2O)c2c1C(=O)N(CCc1ccc(F)cc1)C2`, for which the GI50 was determined as 20.4 µM in the data set listed under Homo sapiens [1]; 31.4 µM in the data set filed under Homo sapiens [2]; 16.1 µM in the data set listed under Homo sapiens [3]; 8.4 µM in the data set listed under Homo sapiens [4]; 3.4 µM in data set [5]; 14.4 µM in the data set listed under Homo sapiens [6]. Further, the values for the GI50 in the data set listed under Homo sapiens [7], in the data set filed under Homo sapiens [8] and in the data set listed under Homo sapiens [9] were 20.4 µM, 19.1 µM and 14 µM, respectively. At Tubulin, this compound displayed a 50% inhibitory concentration (IC50) of 5.9 µM.

`O=c1oc2ccc(NCc3cc(O)ccc3O)cc2c(=O)n1CCc1ccc(F)cc1`: the concentration for 50% growth inhibition (GI50) in the data set filed under Homo sapiens [1] is 6.6 µM; in the data set listed under Homo sapiens [2], 17.2 µM; in the data set filed under Homo sapiens [3] it was 17.7 µM; in the data set filed under Homo sapiens [4], 2.8 µM; in data set [5] it was 0.78 µM; in the data set listed under Homo sapiens [6], 5.1 µM. For the same compound, the figures for the GI50 in the data set filed under Homo sapiens [7], in the data set filed under Homo sapiens [8] and in the data set listed under Homo sapiens [9] were 4.2 µM, 7 µM and 4.9 µM, respectively. Moreover, on Tubulin, the IC50 is 6.8 µM.

For `Oc1ccc(O)c(CNc2ccc(O)c(/C=C\CCc3ccccc3)c2)c1`, the GI50 in the data set listed under Homo sapiens [1] is 17.8 µM; in the data set listed under Homo sapiens [2], 20.5 µM; in the data set filed under Homo sapiens [3], 34 µM; in the data set listed under Homo sapiens [4], 21.9 µM; in data set [5], 0.7 µM; in the data set filed under Homo sapiens [6], 11.6 µM. Further, the 50% growth inhibitory concentration (GI50) turned out to be 19.3 µM in the data set listed under Homo sapiens [7], 15.9 µM in the data set listed under Homo sapiens [8] and 17.1 µM in the data set filed under Homo sapiens [9]. At Tubulin, the 50% inhibitory concentration (IC50) was found to be 3.7 µM.

As to `O=C1c2c(O)ccc(NCc3cc(O)ccc3O)c2CN1CCc1ccccc1`, the 50% growth inhibitory concentration (GI50) in the data set listed under Homo sapiens [1] is 12.9 µM; in the data set listed under Homo sapiens [2], 26.8 µM; in the data set listed under Homo sapiens [3], 14.5 µM; in the data set filed under Homo sapiens [4] it was 6.2 µM; in data set [5], 2.3 µM; in the data set filed under Homo sapiens [6], 23.1 µM. The GI50 stood at 19.9 µM in the data set filed under Homo sapiens [7], 10.1 µM in the data set listed under Homo sapiens [8] and 14.8 µM in the data set filed under Homo sapiens [9]. In addition, at Tubulin, the IC50 is 7.4 µM.

`O=c1oc2ccc(NCc3cc(O)ccc3O)cc2c(=O)n1CCc1ccccc1`: the GI50 in the data set listed under Homo sapiens [1] amounted to 9.6 µM; in the data set listed under Homo sapiens [2] it was 21.4 µM; in the data set listed under Homo sapiens [3], 15.3 µM; in the data set filed under Homo sapiens [4], 3.6 µM; in data set [10] it was 1.3 µM; in the data set listed under Homo sapiens [6] it was 8.9 µM. Further, the GI50 in the data set listed under Homo sapiens [7] is 4.6 µM; in the data set listed under Homo sapiens [8], 6 µM; in the data set listed under Homo sapiens [9] it was 5.6 µM. Moreover, the IC50 against Tubulin worked out at 8.3 µM.

For `CCCCCCn1c(=O)oc2ccc(NCc3cc(O)ccc3O)cc2c1=O`, the 50% growth inhibitory concentration (GI50) worked out at 4.2 µM in the data set listed under Homo sapiens [1]; 14.8 µM in the data set listed under Homo sapiens [2]; 13.8 µM in the data set filed under Homo sapiens [3]; 1.7 µM in the data set filed under Homo sapiens [4]; 0.27 µM in [5]; 2.4 µM in the data set listed under Homo sapiens [6]. Also, the GI50 in the data set listed under Homo sapiens [7] came out at 3.2 µM; in the data set filed under Homo sapiens [8] it was 3.2 µM; in the data set filed under Homo sapiens [9] it was 3.9 µM. The half-inhibitory concentration (IC50) against Tubulin worked out at 6 µM.

On to `O=C1c2c(O)ccc(NCc3cc(O)ccc3O)c2CN1CCc1ccc(F)cc1`, for which the GI50 in the data set filed under Homo sapiens [1] was determined as 16 µM; in the data set filed under Homo sapiens [2], 19.6 µM; in the data set listed under Homo sapiens [3], 24.6 µM; in the data set filed under Homo sapiens [4], 8.8 µM; in [5], 1.8 µM; in the data set filed under Homo sapiens [6] it was 14.4 µM. In addition, the GI50 in the data set filed under Homo sapiens [7] is 18.7 µM; in the data set filed under Homo sapiens [8] it was 13.3 µM; in the data set filed under Homo sapiens [9], 15.6 µM. The compound also displayed a concentration for half-maximal inhibition (IC50) against Tubulin of 5.9 µM.

The compound `COc1ccc(NCc2cc(O)ccc2O)c2c1C(=O)N(CCc1ccccc1)C2` displayed an IC50 against Tubulin (Bos taurus) of 9.5 µM.

Regarding `O=C(NCCc1ccc(F)cc1)c1cc(NCc2cc(O)ccc2O)ccc1O`, the GI50 in the data set listed under Homo sapiens [1] was 0.58 µM; in the data set listed under Homo sapiens [2] it was 0.28 µM; in the data set filed under Homo sapiens [3], 0.27 µM; in the data set filed under Homo sapiens [4], 0.15 µM; in data set [5], 0.22 µM; in the data set listed under Homo sapiens [6], 0.32 µM. Further, the GI50 was found to be 0.33 µM in the data set filed under Homo sapiens [7], 0.41 µM in the data set listed under Homo sapiens [8] and 0.047 µM in the data set filed under Homo sapiens [9]. The compound further registered an IC50 against Tubulin of 4 µM.
